The list is not random: actives were taken first. Their share in the collection is about 12%.
Diaphorase inh – diaphorase inhibitors and chemical oxidizers, primary screen, counter-screen for diaphorase-coupled primary assays, biochemical, uHTS, resorufin fluorescence. diaphorase resazurin-to-resorufin fluorescence, NADH, 16 min; bacterial (C. kluyveri) enzyme, not human. inhibition, % at 20 µM. actives 0.69% (n = 190,000);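 active = primary screen inhibition at 20 µM above a set limit, cut at about 50% in these data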;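 also: plate controls were DMSO with full reaction for no effect and wells lacking NADH for full effect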
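Test system: Clostridium kluyveri diaphorase enzyme / Quantity: diaphorase at 0.14 U/mL in enzyme working solution / Incubation: 16-min room-temperature incubation before reading / Benchmarks: NADH-free wells as positive control, DMSO-only neutral wells / Signal: resorufin fluorescence 544/590 nm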
Cl transport mod – KCC2 cotransporter modulators, thallium flux, primary screen, cell-based, HEK293 KCC2, FluoZin-2 fluorescence, MLSMR. actives 2.2% (n = 190,000). Solute carrier family 12 member 5 (Homo sapiens), Q9H2X9. B-score of Tl+ flux slope (higher = more flux/activation; lower = inhibition) at 10 µM. KCC2 cells, thallium flux FluoZin-2 fluorescence;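 active = thallium flux slope and its plate-corrected score both differing from the plate sample mean at a set confidence after two filtering rounds, in either direction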;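 also: slope of fluorescence scaled to starting intensity during 10 to 20 s after thallium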
Diaphorase act – compounds boosting diaphorase resazurin reduction – biochemical, uHTS, resorufin fluorescence, counter-screen for diaphorase-coupled primary assays, primary screen; Diaphorase/resazurin coupled assay, 16 min; hits give high values; 1 = vehicle wells, 0 = NADH-free wells; activation factor at 20 µM; actives 0.005% (n = 190,000); AID 1229, 2008;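 active = diaphorase activity raised at least twofold by the compound at 20 µM; inactive = activation factor below 2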
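Test system: Clostridium kluyveri diaphorase, purified enzyme; input: enzyme 0.07 U/mL final; buffer or medium: 50 mM HEPES pH 7.4 with 4.542 mM MgCl2, 0.005% Tween 20; also added: 0.114 mM NADH and 0.1 mM resazurin, final amounts; schedule: 16 min enzyme reaction, ambient temperature; technique: fluorescence of resorufin, 544 nm excitation, 590 nm emission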
WT yeast gro inh – growth inhibition of WT strain, primary screen, mitochondrial fusion inhibitor project, WT and mutant strains, chemical genetic; mitochondrial fusion phenotypic screen; inhibition, % at 10 µM; actives 2.1% (n = 190,000); in the data active = inhibition above about 58%; tested in S. cerevisiae
ROMK mod – ROMK potassium channel modulators, primary screen, cell-based, thallium flux, MLSMR library; Tet-inducible ROMK, thallium flux fluorescence; actives lie on both sides; B-score at 10 µM; actives 2% (n = 130,000); AID 1918, 2009;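 active = signal ratio slope over the read window, or its plate-corrected B-score, at least 3 SD from the plate mean, either direction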;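 also: B-score of the F/F0 ratio slope over 7 to 12 s after thallium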
Target sequence (P48048 whole entry, looked up): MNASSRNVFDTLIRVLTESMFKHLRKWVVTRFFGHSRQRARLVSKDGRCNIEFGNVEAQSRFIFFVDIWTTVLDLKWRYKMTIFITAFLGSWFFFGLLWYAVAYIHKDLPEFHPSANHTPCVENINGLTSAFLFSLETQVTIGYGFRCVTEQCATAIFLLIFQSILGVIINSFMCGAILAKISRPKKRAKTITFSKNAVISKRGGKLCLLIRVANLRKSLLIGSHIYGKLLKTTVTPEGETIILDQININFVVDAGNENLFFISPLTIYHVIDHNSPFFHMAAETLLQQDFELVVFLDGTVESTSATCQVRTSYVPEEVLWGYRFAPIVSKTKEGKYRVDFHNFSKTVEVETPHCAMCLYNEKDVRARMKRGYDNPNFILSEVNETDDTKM
Lmaj promast – Leishmania major promastigote growth inhibition, primary screen; Leishmania major promastigotes, resazurin fluorescence viability; inhibition, % at 10 µM; actives 9% (n = 200,000); in the data active = inhibition above about 50%;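 also: promastigotes grown with compound for 44 hours at 28 °C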
ROMK hit retest – ROMK channel modulator hit retest, confirmation, cell-based, thallium flux, duplicate, resupplied hits; shares compounds with ROMK mod; fluorescence ratio; hits give low values; normalized thallium flux (F/F0 slope) at 10 µM; actives 54% (n = 3,000); AID 1917, 2009;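 active = Flux at 10 µM at least 3 SD below or above vehicle control mean in one or both replicates; inconclusive = no clear call, values can overlap the other calls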
* hit, by the source's call; ? = inconclusive; . = no result shown.

SMILES | Diaphorase inh | Cl transport mod | Diaphorase act | WT yeast gro inh | ROMK mod | Lmaj promast | ROMK hit retest
COc1ccc(OC)c2c(C)cc(N3CCN(C(=O)c4ccc(C)cc4)CC3)nc12 | 27.2 | -1.94 | 0.7 | 24.4 | -8.5* | 19.9 | 0.0847
CCC(=O)N1CCc2cc(Br)cc(S(=O)(=O)NCCN3CCCCC3CC)c21 (stereo not given) | 12.3 | 0.0812 | 0.9 | -8.3 | -2.07 | 11.8 | .
C=CCNC(=O)CC1Nc2c3ccccc3nc(=S)n2C1=O (stereo not given) | 29.7 | 0.867 | 0.7 | -7.8 | -1.64 | 4.0 | .
CC(=O)O/N=C1\C(=O)N(Cc2ccc(C)cc2)c2ccccc21 | 10.1 | -0.343 | 0.9 | 33.2 | -5.22* | -10.8 | 0.0635*
Cc1cc(Br)cn2cc(C(=O)O)nc12 | 9.9 | 0.923 | 0.9 | -5.7 | -0.337 | 2.6 | .
CCC(c1nnnn1C(C)(C)CC)N(CCN1CCOCC1)Cc1cc2cc(C)ccc2[nH]c1=O (stereo not given) | 12.7 | 0.267 | 0.9 | 10.1 | -4.79* | -1.1 | ?
Cc1ccc(C(=O)Nc2ccccc2C(=O)NCc2ccco2)cc1S(=O)(=O)N1CCCCC1 | 14.8 | 1.49 | 0.9 | 15.6 | -0.604 | 62.2* | 0.0782
Cc1cc(Cl)n2ncc(-c3ccccc3)c2n1 | . | -3.15 | . | . | . | . | 0.0628*
CCC1CCCCN1C(=O)c1sc2nc(C)nc(N(CC)CC)c2c1C (stereo not given) | -1.5 | 0.0751 | 1 | 9.1 | -3.69* | 14.8 | 0.0585*
Cc1cc(C(=O)N/N=C/c2cc(Br)ccc2OC(=O)c2ccccc2)n[nH]1 | -2.3 | . | 1 | 12.0 | . | -7.3 | .
CCCCn1c(=N)n(CC(O)COc2ccccc2)c2ccccc21 (stereo not given) | 8.7 | 0.0299 | 0.9 | 32.5 | -3.67* | 54.9* | ?
Cc1ccc(OCCn2cc(C(=S)N3CCCC3)c3ccccc32)cc1C | 20.4 | 0.133 | 0.8 | 10.3 | . | 40.5 | .
CC1CCC2C(=O)N(c3ccc(Cc4ccncc4)cc3)C(=O)C2C1 (stereo not given) | 2.5 | 0.393 | 1 | 0.9 | -3.12* | 9.3 | ?
Cc1ccc(-n2ncc3c(NCc4cccnc4)ncnc32)c(C)c1 | 11.7 | 0.285 | 0.9 | -0.4 | -0.207 | -6.2 | 0.0665*
CCOc1ccc(N(CC(=O)N2CCN(c3ccccc3)CC2)S(=O)(=O)c2c(C)noc2C)cc1 | 16.4 | . | 0.8 | -0.8 | . | 6.7 | 0.0731
O=C(Nc1cnc2ccccc2c1)c1cccc(-n2cnnn2)c1 | 6.7 | -2.37 | 0.9 | -3.9 | . | 8.7 | 0.0599*
CCOC(=O)c1[nH]c(C)c(CN(Cc2ccco2)C(=O)C(F)(F)F)c1C | 18.2 | . | 0.8 | 10.7 | 1.16 | 9.8 | .
CC(=O)Nc1ccc(/C=N/N2CCCCC2)cc1 | -13.0 | -0.63 | 1.1 | -3.8 | -0.00707 | 1.0 | .
O=C(Nc1ccccc1NC(=O)NC1CCCCC1)NC1CCCCC1 | 1.8 | 0.899 | 1 | -16.5 | . | 22.7 | .
CCOC(=O)C(C(=O)Nc1cccc(C)n1)C1CCCCC1 (stereo not given) | 23.9 | -0.444 | 0.8 | -0.9 | . | 4.0 | .
O=C(CCc1nc2ccccc2[nH]c1=O)OCC(=O)c1cccc2ccccc12 | -3.8 | -0.0359 | 1 | -1.9 | 0.214 | 4.9 | .
CCCNC(=O)c1nnsc1S(=O)(=O)c1ccc(Cl)cc1 | 4.4 | -0.799 | 1 | 84.6 | -4.87* | 17.7 | 0.0474*
O=C(c1ccccc1Sc1ccccc1[N+](=O)[O-])N1CCCCC1 | -18.2 | . | 1.2 | 17.1 | 0.432 | 6.0 | .
CC(C)CC1(C)N=C(c2ccccc2)C(=S)N1 (stereo not given) | -1.5 | 1.46 | 1 | -8.9 | -3.18* | -2.5 | 0.0566*
Cc1cc(C)c2[nH]c(=O)c(CN(Cc3ccc4c(c3)OCO4)Cc3nnnn3C3CCCC3)cc2c1 | 17.0 | -0.0876 | 0.8 | 35.4 | -3.25* | 88.1* | ?
SMILES | Diaphorase inh | Cl transport mod | Diaphorase act | WT yeast gro inh | ROMK mod | Lmaj promast | ROMK hit retest
O=c1c2ccccc2c(C=Nc2ccc(O)cc2)c(O)n1Cc1ccccc1 | . | -0.595 | . | . | -4.59* | . | 0.0411*
CC(C)(C)NC(=O)COC(=O)c1snc(C(=O)NC2CCCCC2)c1N | 17.6 | -0.781 | 0.8 | 5.1 | -3.8* | 16.1 | 0.0716
COC(=O)c1sccc1NC(=O)CNC(=O)c1ccccc1 | 7.2 | 0.482 | 0.9 | 0.1 | -0.954 | -7.7 | .
COc1ccc(-n2c(Cc3ccccc3)nnc2SCc2ccc([N+](=O)[O-])cc2)cc1 | 16.0 | -2.29 | 0.8 | 17.1 | -2.32* | 7.0 | 0.0599*
CCc1c(C)nc2ncnn2c1N1CCC(C(=O)Nc2cccc(C(C)=O)c2)CC1 | 8.9 | 0.421 | 0.9 | -2.9 | . | 7.0 | ?
CCOC(=O)N1CCN(c2nc(-c3ccc(F)cc3)cs2)CC1 | 19.4 | -0.0409 | 0.8 | 24.1 | -2.63* | -11.0 | ?
COc1ccc(C(=O)CCC(=O)O)c(C)c1 | 15.9 | . | 0.8 | 4.2 | 4.28* | -5.1 | 0.0826
COc1ccc2c(c1)CCCC21SC(NC(C)=O)=NN1C(C)=O (stereo not given) | 5.0 | 0.341 | 0.9 | -14.9 | -0.181 | 3.5 | .
COC(=O)c1ccc(NC(=S)NNC(=O)c2ccccc2)cc1 | 23.7 | 0.202 | 0.8 | -8.2 | 0.935* | -2.9 | 0.0816
Cc1[nH]nc(SCC(=O)NCc2ccccc2)c1[N+](=O)[O-] | 5.3 | -1.51 | 0.9 | -10.1 | -2.3* | 0.3 | 0.0741
CCn1c(C2CCN(Cc3ccccc3)CC2)n[nH]c1=S | -2.0 | -0.801 | 1 | 1.6 | 0.446 | -3.7 | .
CCN1C(=O)C(CC(=O)Nc2ccc(F)cc2)N(Cc2cccs2)C1=S (stereo not given) | 20.1 | 0.0458 | 0.8 | 11.4 | -0.648 | 10.3 | .
Cc1cc(C(=O)CN2C(=O)NC3(CCCc4ccccc43)C2=O)c(C)n1Cc1ccccc1 (stereo not given) | 18.1 | -0.266 | 0.8 | 15.8 | 2.05* | 53.3* | 0.0792
O=C(Cc1nc2ccccc2[nH]1)c1cccc([N+](=O)[O-])c1 | . | -0.000124 | . | . | . | . | ?
COCCCn1c(C)nc2c(c1=O)c1nc3ccccc3nc1n2CCc1ccccc1 | 18.2 | . | 0.8 | 29.8 | -3.96* | 21.4 | 0.0498*
CCCN1C(=O)c2[nH]nc(-c3cc(Cl)c(C)cc3O)c2C1c1ccc(O)c(OC)c1 (stereo not given) | . | -0.386 | . | . | . | . | .
CCN(c1ccccc1)S(=O)(=O)c1ccc(Cl)c(NC(=O)CSc2nncs2)c1 | 14.5 | -1.54 | 0.9 | 8.4 | . | 19.5 | .
